Consider 2 compounds from ChEMBL document CHEMBL4007430, “Synthesis and Cytostatic and Antiviral Profiling of Thieno-Fused 7-Deazapurine Ribonucleosides” (J Med Chem, 2017).

The test system of series [1] is HepG2. As to the kind of experiment: Cytotoxicity against human HepG2 cells assessed as reduction in cell viability after 72 hrs by XTT assay. The following applies: HepG2, 72 h. Format: functional, cell-based. Summed up:
(§1)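 Cells were incubated with compound for 3 days. Viability was then measured with the XTT tetrazolium assay.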

A short description of series [2]: Cytotoxicity against mrp-1/mdr-1 overexpressing human CEM-DNR-bulk cells assessed as cell growth inhibition after 72 hrs by MTS assay. Type of series: functional, cell-based. Summed up: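 Cells were exposed to compound for 3 days, then stained with MTS as a quantitative metabolic read-out.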
Series [3] addresses T1, Adenosine kinase (Homo sapiens, UniProt P55263). In words: Drug level in human HCT116 cells assessed as ADK-mediated compound formation treated with 4-Methylsulfanyl-8-(beta-D-ribofuranosyl)-8H-thieno[3',2':4,5]-pyrrolo[2,3-d]pyrimidine at 1 umol/L after 1 hr by UPLC-MS/MS analysis. Format: ADME, cell-based.
Series [4] deals with MRC5. As to the kind of experiment: Cytotoxicity against human MRC5 cells assessed as cell growth inhibition after 72 hrs by MTS assay. Format: cell-based. The following applies: MRC5, 72 h. Summed up: (§2)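 Cells were exposed to compound for 3 days, then stained with MTS as a quantitative metabolic read-out. IC50 is the concentration that inhibits cell growth by 50%.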
Series [5] has as its target T1, Adenosine kinase. In words: Drug metabolism in human HCT116 cells assessed as ADK-mediated 4-Methylsulfanyl-8-(beta-D-ribofuranosyl)-8H-thieno[3,2:4,5]-pyrrolo[2,3-d]pyrimidine-5-O-monophosphate Sodium Salt formation per 5 x10^5 cells at 10 umol/L after 1 hr by UPLC-MS/MS analysis. Type of series: ADME, cell-based. The following applies: 10 µM.
Series [6] relates to K562. In words: Cytotoxicity against human K562 cells assessed as cell growth inhibition after 72 hrs by MTS assay. Type of series: functional, cell-based. As to conditions: K562, 72 h. Summed up: as §2
Series [7] deals with T1, Adenosine kinase. In words: Drug metabolism in human BJ cells assessed as ADK-mediated 4-Methylsulfanyl-8-(beta-D-ribofuranosyl)-8H-thieno[3,2:4,5]-pyrrolo[2,3-d]pyrimidine-5-O-monophosphate Sodium Salt formation per 5 x10^5 cells at 1 umol/L after 1 hr by UPLC-MS/MS analysis. Type of series: ADME, cell-based. The following applies: 1 µM.
Series [8] addresses T1, Adenosine kinase. In words: Drug level in human HCT116 cells assessed as ADK-mediated compound formation treated with 4-Methylsulfanyl-8-(beta-D-ribofuranosyl)-8H-thieno[3',2':4,5]-pyrrolo[2,3-d]pyrimidine at 10 umol/L after 3 hrs by UPLC-MS/MS analysis. Format: ADME, cell-based.
The test system of series [9] is HCT-116. In words: Cytotoxicity against p53 deficient human HCT116 cells assessed as cell growth inhibition after 72 hrs by MTS assay. The following applies: HCT-116, 72 h. Type of series: functional, cell-based. Summed up: as §2
The nature of series [10]: Cytotoxicity against human K562-TAX cells assessed as cell growth inhibition after 72 hrs by MTS assay. Format: functional, cell-based. Summed up:
as §2

Series [11] concerns HCT-116. As to the kind of experiment: Cytotoxicity against human HCT116 cells assessed as cell growth inhibition after 72 hrs by MTS assay. Format: functional, cell-based. As to conditions: HCT-116, 72 h. Summed up:
as §2

The test system of series [12] is HeLa S3. As to the kind of experiment: Cytotoxicity against human HeLaS3 cells assessed as reduction in cell viability after 72 hrs by XTT assay. The following applies: HeLa S3, 72 h. Type of series: functional, cell-based. Summed up: as §1
In series [13] the target is T1, Adenosine kinase. In words: Drug metabolism in human HCT116 cells assessed as ADK-mediated 4-Methylsulfanyl-8-(beta-D-ribofuranosyl)-8H-thieno[3,2:4,5]-pyrrolo[2,3-d]pyrimidine-5-O-monophosphate Sodium Salt formation per 5 x10^5 cells at 10 umol/L after 3 hrs by UPLC-MS/MS analysis. Format: ADME, cell-based. The following applies: 10 µM.
Series [14] deals with T1, Adenosine kinase. As to the kind of experiment: Drug metabolism in human BJ cells assessed as ADK-mediated 4-Methylsulfanyl-8-(beta-D-ribofuranosyl)-8H-thieno[3,2:4,5]-pyrrolo[2,3-d]pyrimidine-5-O-monophosphate Sodium Salt formation per 5 x10^5 cells at 10 umol/L after 1 hr by UPLC-MS/MS analysis. Type of series: ADME, cell-based. As to conditions: 10 µM.
Series [15] has as its system U2OS. As to the kind of experiment: Cytotoxicity against human U2OS cells assessed as cell growth inhibition after 72 hrs by MTS assay. Format: functional, cell-based.
Series [16] deals with HL-60. As to the kind of experiment: Cytotoxicity against human HL60 cells assessed as reduction in cell viability after 72 hrs by XTT assay. The following applies: HL-60, 72 h. Format: functional, cell-based. Summed up: as §1
Series [17] concerns the target T1, Adenosine kinase. In words: Drug level in human BJ cells assessed as ADK-mediated compound formation treated with 4-Methylsulfanyl-8-(beta-D-ribofuranosyl)-8H-thieno[3',2':4,5]-pyrrolo[2,3-d]pyrimidine at 10 umol/L after 1 hr by UPLC-MS/MS analysis. Type of series: ADME, cell-based.
The target in series [18] is T1, Adenosine kinase. In words: Drug metabolism in human HCT116 cells assessed as ADK-mediated 4-Methylsulfanyl-8-(beta-D-ribofuranosyl)-8H-thieno[3,2:4,5]-pyrrolo[2,3-d]pyrimidine-5-O-monophosphate Sodium Salt formation per 5 x10^5 cells at 1 umol/L after 1 hr by UPLC-MS/MS analysis. As to conditions: 1 µM. Type of series: ADME, cell-based.
Series [19] relates to A549. In words: Cytotoxicity against human A549 cells assessed as cell growth inhibition after 72 hrs by MTS assay. Type of series: functional, cell-based. The following applies: A549, 72 h. Summed up: as §2
Series [20] addresses T1, Adenosine kinase. As to the kind of experiment: Drug level in human BJ cells assessed as ADK-mediated compound formation treated with 4-Methylsulfanyl-8-(beta-D-ribofuranosyl)-8H-thieno[3',2':4,5]-pyrrolo[2,3-d]pyrimidine at 1 umol/L after 3 hrs by UPLC-MS/MS analysis. Type of series: ADME, cell-based.
The subject of series [21] is CCRF-CEM. In words: Cytotoxicity against human CCRF-CEM cells assessed as cell growth inhibition after 72 hrs by MTS assay.
For series [22], the target named is T1, Adenosine kinase. As to the kind of experiment: Drug level in human HCT116 cells assessed as ADK-mediated compound formation treated with 4-Methylsulfanyl-8-(beta-D-ribofuranosyl)-8H-thieno[3',2':4,5]-pyrrolo[2,3-d]pyrimidine at 1 umol/L after 3 hrs by UPLC-MS/MS analysis. Format: ADME, cell-based.
Series [23] deals with T1, Adenosine kinase. As to the kind of experiment: Drug level in human BJ cells assessed as ADK-mediated compound formation treated with 4-Methylsulfanyl-8-(beta-D-ribofuranosyl)-8H-thieno[3',2':4,5]-pyrrolo[2,3-d]pyrimidine at 1 umol/L after 1 hr by UPLC-MS/MS analysis. Format: ADME, cell-based.
Series [24] has as its target T1, Adenosine kinase. As to the kind of experiment: Drug metabolism in human BJ cells assessed as ADK-mediated 4-Methylsulfanyl-8-(beta-D-ribofuranosyl)-8H-thieno[3,2:4,5]-pyrrolo[2,3-d]pyrimidine-5-O-monophosphate Sodium Salt formation per 5 x10^5 cells at 10 umol/L after 3 hrs by UPLC-MS/MS analysis. Type of series: ADME, cell-based. As to conditions: 10 µM.
Series [25] has as its target T1, Adenosine kinase. As to the kind of experiment: Drug metabolism in human HCT116 cells assessed as ADK-mediated 4-Methylsulfanyl-8-(beta-D-ribofuranosyl)-8H-thieno[3,2:4,5]-pyrrolo[2,3-d]pyrimidine-5-O-monophosphate Sodium Salt formation per 5 x10^5 cells at 1 umol/L after 3 hrs by UPLC-MS/MS analysis. Format: ADME, cell-based. The following applies: 1 µM.
For series [26], the target named is T1, Adenosine kinase. In words: Drug level assessed as human ADK-mediated compound formation treated with 4-Methylsulfanyl-8-(beta-D-ribofuranosyl)-8H-thieno[3',2':4,5]-pyrrolo[2,3-d]pyrimidine at 50 uM after 30 mins by HPLC analysis. Format: ADME. As to conditions: 0.5 h.
Series [27] deals with BJ. In words: Cytotoxicity against human BJ cells assessed as cell growth inhibition after 72 hrs by MTS assay. Type of series: cell-based. Summed up:
as §2

In series [28] the target is T1, Adenosine kinase. In words: Drug level in human HCT116 cells assessed as ADK-mediated compound formation treated with 4-Methylsulfanyl-8-(beta-D-ribofuranosyl)-8H-thieno[3',2':4,5]-pyrrolo[2,3-d]pyrimidine at 10 umol/L after 1 hr by UPLC-MS/MS analysis. Format: ADME, cell-based.
Series [29] deals with T1, Adenosine kinase. As to the kind of experiment: Drug level in human BJ cells assessed as ADK-mediated compound formation treated with 4-Methylsulfanyl-8-(beta-D-ribofuranosyl)-8H-thieno[3',2':4,5]-pyrrolo[2,3-d]pyrimidine at 10 umol/L after 3 hrs by UPLC-MS/MS analysis. Type of series: ADME, cell-based.
Series [30] deals with T1, Adenosine kinase. As to the kind of experiment: Drug metabolism in human BJ cells assessed as ADK-mediated 4-Methylsulfanyl-8-(beta-D-ribofuranosyl)-8H-thieno[3,2:4,5]-pyrrolo[2,3-d]pyrimidine-5-O-monophosphate Sodium Salt formation per 5 x10^5 cells at 1 umol/L after 3 hrs by UPLC-MS/MS analysis. As to conditions: 1 µM. Format: ADME, cell-based.
Series [31] addresses T1, Adenosine kinase. As to the kind of experiment: Drug level assessed as human ADK-mediated compound formation treated with adenosine at 50 uM after 30 mins by HPLC analysis. Format: ADME. The following applies: 0.5 h.

T1 sequence (P55263 whole entry): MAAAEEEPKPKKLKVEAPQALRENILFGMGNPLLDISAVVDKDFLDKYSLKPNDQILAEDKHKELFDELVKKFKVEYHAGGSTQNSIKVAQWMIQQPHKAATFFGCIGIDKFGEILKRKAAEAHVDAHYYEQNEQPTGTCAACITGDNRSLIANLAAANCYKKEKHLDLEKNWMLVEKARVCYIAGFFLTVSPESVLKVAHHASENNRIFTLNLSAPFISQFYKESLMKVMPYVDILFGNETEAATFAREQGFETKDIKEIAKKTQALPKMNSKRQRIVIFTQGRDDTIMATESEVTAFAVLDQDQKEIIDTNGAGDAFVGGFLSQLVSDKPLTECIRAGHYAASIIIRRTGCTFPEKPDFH

`CSc1ncnc2c1c1ccsc1n2[C@@H]1O[C@H](COP(=O)([O-])O)[C@@H](O)[C@H]1O.[Na+]`: the concentration for half-maximal inhibition (IC50) in series [1] is 770 nM; in series [2], more than 50000 nM; in [4], more than 50000 nM; in series [6], 1320 nM; in [9] it was 260 nM; in series [10], more than 50000 nM. In addition, the IC50 is 250 nM in series [11]; 2190 nM in series [12]; 2590 nM in series [15]; 770 nM in series [16]; more than 50000 nM in [19]; 190 nM in series [21]. Moreover, in series [27], the IC50 was found to be 730 nM. Besides, the Drug metabolism result was “Metabolite_Detected” in series [3]; 98.5 pmol in series [5]; 13.8 pmol in series [7]; “Metabolite_Detected” in series [8]; 144.3 pmol in series [13]; 6694.3 pmol in series [14]. Also, the Drug metabolism result in series [17] was “Metabolite_Detected”; in [18], 76.2 pmol; in series [20], “Metabolite_Detected”; in series [22], “Metabolite_Detected”; in [23] it was “Metabolite_Detected”; in [24] it was 6862.8 pmol. The Drug metabolism in series [25] is on record as 75.6 pmol; in [26], “Metabolite_Detected”; in series [28] it was “Metabolite_Detected”; in series [29] it was “Metabolite_Detected”; in [30], 4933.3 pmol.

As to `Nc1ncnc2c1ncn2[C@@H]1O[C@H](COP(=O)(O)O)[C@@H](O)[C@H]1O` [ADENOSINE PHOSPHATE], the Drug metabolism entry in series [31] is on record as “Metabolite_Detected”.
